In ChEMBL document CHEMBL2384910, “Lead optimization of 5-amino-6-(2,2-dimethyl-5-oxo-4-phenylpiperazin-1-yl)-4-hydroxyhexanamides to reduce a cardiac safety issue: discovery of DS-8108b, an orally active renin inhibitor” (Bioorg Med Chem, 2013):
Numbering of substitutions follows the chain as printed.

Assays:
[1] = target: T1, Renin (Macaca fascicularis) (UniProt Q6DLS0); test: Ratio of compound IC50 to aliskiren IC50 for renin in cynomolgus monkey plasma
T1 sequence (whole entry): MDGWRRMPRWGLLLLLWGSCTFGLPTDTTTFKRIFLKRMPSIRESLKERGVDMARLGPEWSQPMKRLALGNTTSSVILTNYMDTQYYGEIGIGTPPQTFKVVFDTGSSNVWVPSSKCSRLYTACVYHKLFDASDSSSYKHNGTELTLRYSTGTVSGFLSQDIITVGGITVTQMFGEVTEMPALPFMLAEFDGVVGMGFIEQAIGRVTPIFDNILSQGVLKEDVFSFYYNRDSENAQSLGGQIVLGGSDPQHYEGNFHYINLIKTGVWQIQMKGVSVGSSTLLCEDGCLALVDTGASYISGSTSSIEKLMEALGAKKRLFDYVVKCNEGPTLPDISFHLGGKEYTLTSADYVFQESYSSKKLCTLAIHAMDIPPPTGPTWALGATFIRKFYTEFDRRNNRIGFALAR

Cynomolgus monkey [2] = test: Cardiotoxicity in conscious cynomolgus monkey assessed as change in QTc interval at 1000 mg/kg, po after 4 hrs relative to baseline; settings: in vivo
Canis familiaris [3] = test: Cardiotoxicity in anesthetized beagle dog assessed as change in QRS width at 0.5 mg/kg/min, iv after 30 mins relative to baseline; assay type: toxicity, organism-based, Canis lupus familiaris; parameters: route intravenous; settings: in vivo, 0.5 h
Summary of the method: (§1)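 Anesthetized dogs; after ECG parameters stabilized, compound infused iv continuously at 0.5 mg/kg/min for 1 h. ECG changes at 30 min as % change from baseline; 2 mL blood drawn from left femoral artery for plasma drug concentration.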

[4] = Plasma concentration in beagle dog at 0.5 mg/kg/min, iv after 30 mins; assay type: ADME, organism-based, Canis lupus familiaris; parameters: route intravenous
Summary of the method: as §1

Rattus norvegicus = test: Cardiotoxicity in Sprague-Dawley rat electrophysiology model assessed as QRS complex abnormalities at 10 mg/kg, iv by ECG analysis; assay type: toxicity, organism-based; parameters: dose 10 mg/kg, route intravenous; settings: in vivo
Summary of the method: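 Male Sprague-Dawley rats anesthetized with inactin 100 mg/kg ip; surface lead II ECG recorded continuously. Compounds given as iv bolus via right jugular vein catheter after stabilization; QRS complex abnormality scored as no, moderate or severe change; n = 2 at 10 mg/kg.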

Renin = target: T2, Renin (Homo sapiens, UniProt P00797); test: Inhibition of human recombinant renin using Arg-Glu(EDANS)-Ile-His-Pro-Phe-His-Leu-Val-Ile-His-Thr-Lys (DABCYL)-Arg as substrate incubated for 10 mins prior to substrate addition measured after 90 mins by fluorescence assay
T2 sequence (P00797 whole entry): T1 sequence (whole entry) with A68T, L214I, A235S
Summary of the method: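 Trypsin-activated recombinant human renin in 50 mM Tris-HCl pH 7.9, 100 mM NaCl, preincubated with compound 10 min at room temperature; FRET substrate Arg-Glu(EDANS)…Lys(DABCYL)-Arg added, 90 min at 37 °C.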

[5] = target: Sodium channel protein type 5 subunit alpha (Homo sapiens, UniProt Q14524); test: Inhibition of human voltage-gated Na channel 1.5 expressed in HEK293 cells at 100 uM after 2 mins by patch clamp technique; assay type: cell-based; settings: hek293, 2 min
Summary of the method: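 HEK293 cells stably expressing hNav1.5; automated patch clamp. 20 ms pulses to −10 mV from −120 mV holding at 1 Hz continuously; peak sodium current measured; compound incubated 2 min.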

Oryctolagus cuniculus [6] = test: Cardiotoxicity in anesthetized New Zealand White rabbit assessed as change in heart rate at 1 mg/kg/min, iv after 10 mins relative to baseline; assay type: toxicity, organism-based; parameters: route intravenous; settings: in vivo
Summary of the method: (§2)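 Female NZW rabbits anesthetized with ketamine 35 mg/kg ip plus xylazine 5 mg/kg ip, tracheotomized, ventilated with room air. ECG and systemic pressure monitored; HR, PR, QRS, QT, QTc quantified. After stabilization, continuous iv infusion 1 mg/kg/min for 1 h; values at 10 min as % change from baseline.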

Canis familiaris [7] = test: Cardiotoxicity in anesthetized beagle dog assessed as change in heart rate at 0.5 mg/kg/min, iv after 30 mins relative to baseline; assay type: toxicity, organism-based, Canis lupus familiaris; parameters: route intravenous; settings: in vivo, 0.5 h
Summary of the method: as §1

Heart [8] = test: Cardiotoxicity in New Zealand White rabbit heart assessed as change in QRS width at 100 uM after 20 mins relative to baseline; assay type: toxicity, tissue-based, Oryctolagus cuniculus
Summary of the method: (§3)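 Isolated Langendorff-perfused hearts from female NZW rabbits anesthetized with thiopental 30 mg/kg iv; heart excised into chilled Krebs-Henseleit solution. After parameters stabilized, compound perfused at 10, 30 and 100 µM for 20 min; ECG changes expressed as % change from baseline.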

Canis familiaris [9] = test: Cardiotoxicity in anesthetized beagle dog assessed as change in QTc interval at 0.5 mg/kg/min, iv after 30 mins relative to baseline; assay type: toxicity, organism-based, Canis lupus familiaris; parameters: route intravenous; settings: in vivo, 0.5 h
Summary of the method: as §1

Oryctolagus cuniculus [10] = test: Cardiotoxicity in anesthetized New Zealand White rabbit assessed as change in […] at 1 mg/kg/min, iv after 10 mins relative to baseline; assay type: toxicity, organism-based; parameters: route intravenous; settings: in vivo
Summary of the method: as §2

[11] = Plasma concentration cynomolgus monkey at 1000 mg/kg, po after 4 hrs; assay type: ADME, organism-based, Macaca fascicularis; parameters: dose 1000 mg/kg, route oral
Cynomolgus monkey [12] = test: Cardiotoxicity in cynomolgus monkey assessed as change in pulse rate at 1000 mg/kg, po after 4 hrs relative to baseline; settings: in vivo
Canis familiaris [13] = test: Cardiotoxicity in anesthetized beagle dog assessed as change in […] at 0.5 mg/kg/min, iv after 30 mins relative to baseline; assay type: toxicity, organism-based, Canis lupus familiaris; parameters: route intravenous; settings: in vivo, 0.5 h
Summary of the method: as §1

Cynomolgus monkey [14] = test: Cardiotoxicity in conscious cynomolgus monkey assessed as change in QRS width at 1000 mg/kg, po after 4 hrs relative to baseline; settings: in vivo
Cynomolgus monkey [15] = test: Cardiotoxicity in conscious cynomolgus monkey assessed as change in heart rate at 1000 mg/kg, po after 4 hrs relative to baseline; settings: in vivo
Heart [16] = test: Cardiotoxicity in New Zealand White rabbit heart assessed as change in […] at 100 uM after 20 mins relative to baseline; assay type: toxicity, tissue-based, Oryctolagus cuniculus
Summary of the method: as §3

Oryctolagus cuniculus [17] = test: Cardiotoxicity in anesthetized New Zealand White rabbit assessed as change in QRS width at 1 mg/kg/min, iv after 10 mins relative to baseline; assay type: toxicity, organism-based; parameters: route intravenous; settings: in vivo
Summary of the method: as §2

Cynomolgus monkey [18] = test: Inhibition of renin in po dosed furosemide pretreated cynomolgus monkey assessed as reduction in mean arterial blood pressure; assay type: functional, organism-based; settings: Macaca fascicularis
Summary of the method: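 Conscious freely moving telemetered cynomolgus monkeys (n = 6), furosemide 5 mg/kg/day im for 3 days before dosing; fasted from morning, fed ≥8 h post-dose. Oral 1, 3, 10 mg/kg or 1% methylcellulose, crossover design; arterial pressure recorded from −3 to 24 h; hourly mean MAP; mean ± SEM.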

Sequence of Sodium channel protein type 5 subunit alpha (Q14524 whole entry): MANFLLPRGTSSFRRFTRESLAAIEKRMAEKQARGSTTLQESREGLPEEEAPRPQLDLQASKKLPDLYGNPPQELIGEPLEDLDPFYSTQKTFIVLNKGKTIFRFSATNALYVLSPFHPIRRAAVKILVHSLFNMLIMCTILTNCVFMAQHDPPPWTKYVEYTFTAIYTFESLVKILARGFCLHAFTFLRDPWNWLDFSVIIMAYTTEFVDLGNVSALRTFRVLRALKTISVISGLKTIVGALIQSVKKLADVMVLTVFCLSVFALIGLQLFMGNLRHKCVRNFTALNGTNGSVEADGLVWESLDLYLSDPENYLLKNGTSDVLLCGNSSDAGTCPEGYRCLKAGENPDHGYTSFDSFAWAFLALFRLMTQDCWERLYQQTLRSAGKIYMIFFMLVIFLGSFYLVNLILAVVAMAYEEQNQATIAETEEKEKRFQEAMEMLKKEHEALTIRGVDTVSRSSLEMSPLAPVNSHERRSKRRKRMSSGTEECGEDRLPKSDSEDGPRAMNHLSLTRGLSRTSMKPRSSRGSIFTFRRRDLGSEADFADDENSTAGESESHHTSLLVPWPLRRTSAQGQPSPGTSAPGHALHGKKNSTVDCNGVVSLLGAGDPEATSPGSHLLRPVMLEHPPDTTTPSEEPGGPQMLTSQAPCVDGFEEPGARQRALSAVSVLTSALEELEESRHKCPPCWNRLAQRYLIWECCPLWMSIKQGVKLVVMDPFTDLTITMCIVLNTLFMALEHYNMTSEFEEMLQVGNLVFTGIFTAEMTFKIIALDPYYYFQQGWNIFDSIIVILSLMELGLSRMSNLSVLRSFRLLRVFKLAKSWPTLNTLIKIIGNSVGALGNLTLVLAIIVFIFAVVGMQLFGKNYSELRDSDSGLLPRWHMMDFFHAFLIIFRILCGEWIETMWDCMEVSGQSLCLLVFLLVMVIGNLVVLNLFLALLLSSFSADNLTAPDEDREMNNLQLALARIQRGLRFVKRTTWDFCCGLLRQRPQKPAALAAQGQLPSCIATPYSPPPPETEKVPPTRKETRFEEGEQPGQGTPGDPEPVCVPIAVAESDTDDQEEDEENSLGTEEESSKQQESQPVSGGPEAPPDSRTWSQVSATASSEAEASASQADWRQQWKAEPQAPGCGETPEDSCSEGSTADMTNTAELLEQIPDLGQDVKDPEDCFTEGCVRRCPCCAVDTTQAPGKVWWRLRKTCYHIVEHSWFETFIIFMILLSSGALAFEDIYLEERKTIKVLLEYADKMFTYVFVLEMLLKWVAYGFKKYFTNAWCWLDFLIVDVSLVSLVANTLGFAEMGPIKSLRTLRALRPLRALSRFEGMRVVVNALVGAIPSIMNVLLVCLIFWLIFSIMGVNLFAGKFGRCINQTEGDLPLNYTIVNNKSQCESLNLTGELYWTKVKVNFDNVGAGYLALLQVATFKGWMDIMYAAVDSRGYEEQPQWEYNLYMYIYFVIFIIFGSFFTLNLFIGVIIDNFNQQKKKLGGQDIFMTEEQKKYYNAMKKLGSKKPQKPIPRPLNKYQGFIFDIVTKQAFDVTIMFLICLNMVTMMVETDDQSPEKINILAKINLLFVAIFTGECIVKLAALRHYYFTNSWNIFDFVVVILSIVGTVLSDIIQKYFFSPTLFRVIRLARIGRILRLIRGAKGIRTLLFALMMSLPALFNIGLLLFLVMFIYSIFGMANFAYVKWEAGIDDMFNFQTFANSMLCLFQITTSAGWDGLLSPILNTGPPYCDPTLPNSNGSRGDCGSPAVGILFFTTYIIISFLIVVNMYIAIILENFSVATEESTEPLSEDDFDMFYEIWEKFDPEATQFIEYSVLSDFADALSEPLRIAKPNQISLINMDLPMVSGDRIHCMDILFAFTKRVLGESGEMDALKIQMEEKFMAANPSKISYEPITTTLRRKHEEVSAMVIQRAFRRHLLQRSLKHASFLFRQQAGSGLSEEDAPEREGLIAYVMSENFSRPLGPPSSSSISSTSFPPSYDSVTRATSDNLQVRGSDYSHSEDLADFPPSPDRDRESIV

CC[C@H](C[C@H](O)[C@@H](N)CN1CC(=O)N(c2ccccc2Cl)CC1(C)C)C(=O)N[C@H]1C2CC3CC1C[C@](O)(C3)C2.O=C(O)/C=C/C(=O)O
Ratio IC50 [1]: 0.8
Activity (Cynomolgus monkey [2]): -0.4%
Activity (Canis familiaris [3]): 5.8%
concentration at 0.5 h [4]: 38100 ng/mL
Activity (Rattus norvegicus): Non-toxic
IC50 (Renin): 0.9 nM
inhibition (INH) [5]: Not Active
Activity (Oryctolagus cuniculus [6]): 3.9%
Activity (Canis familiaris [7]): -5.4%
Activity (Heart [8]): 1.7%
Activity (Canis familiaris [9]): -1.4%
Activity (Oryctolagus cuniculus [10]): -1.3%
concentration at 4 h [11]: 5400 ng/mL
Activity (Cynomolgus monkey [12]): 0.3%
Activity (Canis familiaris [13]): -1.5%
Activity (Cynomolgus monkey [14]): -7.6%
Activity (Cynomolgus monkey [15]): -4.2%
Activity (Heart [16]): 1.7%
Activity (Oryctolagus cuniculus [17]): -1.3%
inhibition (Cynomolgus monkey [18]): Dose-dependent effect
